Screening results (PubChem)
Ecoli rRNA inh: reduced GFP signal of wild-type E. coli, primary screen, bacterial rRNA inhibitor project, GFP/RFP fluorescence, OD600, single point. E. coli WT GFP vs humanized-ribosome RFP mutants, 24 h; hits give low values; DMSO median 0, no signal -100. GFP signal change (wild-type ribosome), % (concentration not given with the values). 350,000 tested, 1.6% active;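 active = significant combined selectivity score with lowered wild-type GFP, culture density cut under 30%, mutant RFP and density less affected; inactive = any of these conditions unmet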
Env fusion inh: inhibitors of HIV-1 Env-driven cell-cell fusion, primary screen, HeLa-JRFL effector, CEM21 target cells, luciferase; 360,000 tested, 1.1% active; inhibition, % at 12.3 µM;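 active = mean replicate inhibition score of at least 50 and every replicate individually at or above 50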;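 note: 0% = plate neutral controls and 100% = maraviroc near 300 nM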
PvdQ inh: P. aeruginosa PvdQ acylase inhibitors, primary screen, biochemical, fluorescence, plate reader and imaging, single point; PvdQ acylase [Pseudomonas aeruginosa LESB58]; purified PvdQ acylase; inhibition, % at 10 µM; 340,000 tested, 0.063% active; in the data active = inhibition above about 30%, passing the limit was not always enough;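 note: 0% = vehicle neutral wells and 100% = reference inhibitor wells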
FN deposition inh: inhibitors of fibronectin matrix deposition, primary screen, AH1F cells, Alexa488-fibronectin fluorescence, plate reader. AH1F fibroblasts, overnight. inhibition, % at 12.6 µM. AID 743247, 2014. 350,000 tested, 0.086% active;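 active = mean inhibition across replicates of 30% or more, regardless of how many single replicates reach that level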;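 note: positive control wells lacked labelled fibronectin entirely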
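Material: AH1F fibroblast monolayer depositing Alexa488-labelled fibronectin into matrix / Amount: 10000 AH1F cells per well / Signal: fluorescence 485/525 nm / Medium: DMEM, 2% serum / Compound: single dose, pinned / Incubation: 1 h cell adhesion before compound, then overnight fibronectin incubation / Reagent: Alexa488-FN, 24 nM final / Read-out: inhibition of fibronectin deposition signal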
ERp5 inh: inhibitors of ERp5-driven insulin aggregation, primary screen, biochemical, turbidity, absorbance 650 nm, single point. Protein disulfide-isomerase A6 (Homo sapiens), Q15084. 90 min. inhibition, % at 9.99 µM. 350,000 tested, 0.05% active;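 active = mean replicate inhibition above about 25%, with every replicate also reaching it, limit read from the data, passing the limit was not always enough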
Target sequence (Q15084 whole entry, looked up): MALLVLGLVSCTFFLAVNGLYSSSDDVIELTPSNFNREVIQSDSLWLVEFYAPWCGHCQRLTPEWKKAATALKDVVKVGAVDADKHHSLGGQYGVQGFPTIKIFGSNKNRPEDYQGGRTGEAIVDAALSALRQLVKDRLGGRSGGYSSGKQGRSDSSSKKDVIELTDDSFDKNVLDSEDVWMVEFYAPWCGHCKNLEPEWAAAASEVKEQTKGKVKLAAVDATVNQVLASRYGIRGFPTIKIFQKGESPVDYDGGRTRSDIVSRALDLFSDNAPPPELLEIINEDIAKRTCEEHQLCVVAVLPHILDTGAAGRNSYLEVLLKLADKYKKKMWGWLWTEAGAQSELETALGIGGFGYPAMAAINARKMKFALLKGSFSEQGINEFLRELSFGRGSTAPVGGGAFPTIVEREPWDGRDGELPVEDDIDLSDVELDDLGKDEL
PDI turbidity: inhibitors of human PDI, primary screen, biochemical, turbidity, single point, plate reader | Protein disulfide-isomerase (Homo sapiens), P07237 | PDI insulin aggregation turbidity, A650, 90 min | inhibition, % at 10 µM | 350,000 tested, 0.052% active;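 active = mean inhibition across replicates of 30% or more, whatever share of single replicates reach that level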
An asterisk follows results filed as active; . = no result shown; [ ] = remark or other dose. In the library only some 2.2% were active in any assay of this set; here they are far more common.

SMILES | Ecoli rRNA inh | Env fusion inh | PvdQ inh | FN deposition inh | ERp5 inh | PDI turbidity
O=C(CF)NC(NC(=S)Nc1cccc([N+](=O)[O-])c1)C(Cl)(Cl)Cl (stereo unspecified) | 3 | 8 | 0 | -9 | 4 | 16
Fc1ccc(C(OCCN2CCN(CCCc3ccccc3)CC2)c2ccc(F)cc2)cc1 | -57 | 71* | 0 | 4 | 1 | -3
C=CCN1C(=S)N[C@@H]2c3ccccc3O[C@@]1(C)[C@@H]2C(=O)OCC | . | 6[16.7 µM] | . | . | 1 | .
COc1ccc(NC(=S)NC(NC(=O)CF)C(Cl)(Cl)Cl)cc1[N+](=O)[O-] (stereo unspecified) | -22* | 14 | 0 | 9 | -3 | 0
COP(=O)(C#Cc1ccccc1)C(O)c1ccc(Br)cc1 (stereo unspecified) | -30* | 9 | -1 | -3 | 2 | 13
CC=Cc1ccc2n(c1=O)C[C@@H]1[C@@H](CO)[C@H](C(=O)OC)[C@H]2N1CC1CCCC1 (mixture of isomers) | -1 | . | . | . | 0 | .
O=[N+]([O-])c1ccc(N2CCCCCC2)c2ncccc12 | -42 | -3 | 11 | 3 | -1 | -2
CN1CCN(Cc2ccc3ccccc3c2)CC1 | -24 | -5 | -15 | -20 | 4 | -4
Cc1cc2c(C(C)C)c(O)c(O)c(C=O)c2c(O)c1-c1c(C)cc2c(C(C)C)c(O)c(O)c(C=O)c2c1O | -7.7* | 61* | . | 13 | 3 | 1
C[C@H]1CCC/C=C/[C@@H]2C[C@H](O)C[C@H]2[C@@H](O)/C=C/C(=O)O1 | 9 | 82* | -18 | 2 | -1 | 13
COc1ccc(C#Cc2ccc([C@@H]3[C@H]4CN(C(=O)Cc5ccccc5)CCCCN4[C@H]3CO)cc2)cc1 | -4 | . | . | . | 8 | .
O=[N+]([O-])c1ccc(N2CCCCC2)c2ncccc12 | -43* | -23 | 11 | -10 | 0 | -3
COC(=O)C1=C(c2ccc(OC(F)(F)F)cc2)C[C@@H]2CC[C@H]1N2C(=O)N1CCCC1 | 10 | 58* | 4 | -6 | 8 | 0
Cc1oc(-c2ccccc2Cl)nc1CN1C(=O)CN=C(c2ccccc2)c2ccccc21 | -20 | 15 | -7 | -4 | -5 | 1
CC(=O)N1[C@@H]2Cn3c(ccc(-c4cccc(C(=O)N(C)C)c4)c3=O)[C@H]1[C@@H](C(=O)O)[C@@H]2CO | 3 | . | . | . | . | .
O=C(Cc1cccnc1)N1CCCCN2[C@H](C1)[C@H](c1ccc(C#CC3CC3)cc1)[C@@H]2CO | . | . | . | . | 0 | .
COc1ccc(C#Cc2ccc([C@@H]3[C@@H](CO)N4CCCCN(C(=O)Cc5ccncc5)C[C@H]34)cc2)cc1 | -20 | . | . | . | 0 | .
COC(=O)C1=C(c2ccc(OC(F)(F)F)cc2)C[C@@H]2CC[C@H]1N2C(=O)N1CCC(C)CC1 | -8 | 23 | 6 | 0 | 4 | -3
CCOP(=O)(C#Cc1ccccc1)C(O)c1ccc(Br)cc1 (stereo unspecified) | -48 | 18 | -8 | -4 | 1 | 3
CC1=C(O)C(=O)C=C2C1=CC=C1C2(C)CCC2(C)C3CC(C)(C(=O)O)CCC3(C)CCC12C (stereo unspecified) | 3 | -231 | -2 | . | 11 | 63*
Nc1c2c(nc3sc4c(c13)CCCCC4)CCCC2 | -23* | -6 | -11 | . | 4 | -2
O=C(Cc1ccccc1)N1C[C@@H]2[C@H](c3ccccc31)[C@H](CO)N2Cc1ccccc1 | -12 | . | . | . | 1 | .
CCCCCCOc1ccc(CN2CCN(C)CC2)cc1 | -25* | . | -2 | . | -1 | 10
O=C1CN=C(c2ccccc2)c2ccccc2N1Cc1ccc(C(F)(F)F)cc1 | . | 76* | 6 | -4 | . | -1
COc1ccc(OC(=O)N(C)C[C@H]2OCc3ccccc3-c3c(n(C)c4ccccc34)C(=O)N([C@H](C)CO)C[C@@H]2C)cc1 | 0 | . | . | -2 | 2 | .
